The EternaBench riboswitch data

Test system: MS2 coat protein
Assay: apparent Kd, MS2 coat protein; higher = weaker binding; RNA-MaP array; FMN 200 µM where present
Method in brief: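 SNAP-549-labelled MS2 coat protein, doubled from 0.7 or 1.5 nM to 3 µM, was titrated over designs transcribed by stalled E. coli RNA polymerase on Illumina sequencing-chip clusters. Titrations were run without and then with constant ligand in 100 mM Tris-HCl pH 7.5, 80 mM KCl, 4 mM MgCl2, BSA, DTT, yeast tRNA and Tween-20. The apparent Kd is the median of filtered per-cluster fits to green signal normalised to red-channel RNA signal and control-cluster median Fmax.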

[1] = designed as: ON switch for flavin mononucleotide, no ligand
[2] = ligand present: flavin mononucleotide, designed as: ON switch for flavin mononucleotide
[3] = designed as: OFF switch for flavin mononucleotide, no ligand
[4] = ligand present: flavin mononucleotide, designed as: OFF switch for flavin mononucleotide

Sequence: GGCUACAUCGGAGGAUAUCAUGUAAAUACAUGAGGAUCACCCAUGUCGAUGGAGACAUCGGAGAUUGAGAAGGCCGAUGUACCG
- apparent Kd [1]: 182 nM
- apparent Kd [2]: 8.49 nM

Sequence: GGCUAGCCUCAAGGAUAUACGCUCUCAACAAAGAACCGACUACAUGAGGAUCACCCAUGUACCAUGUAGAAGGUGAGGUUAGCC
- apparent Kd [1]: 906 nM
- apparent Kd [2]: 58.1 nM

Sequence: GGCUCAUUGACAUUAAUGUGCAGACAGGAUAUCCACGGCGGUUCCUACAUGAGGAUCACCCAUGUGGAGAAGGGUCGCUAAUGG
- apparent Kd [3]: 14.4 nM
- apparent Kd [4]: 33 nM

Sequence: GGCUCCGCUCGAGGAUAUAGCUGCAUGUAGUGUCCUGAGGCACAUGAGGAUCACCCAUGUGUAGGCUAGAAGGCGACGGAAGCU
- apparent Kd [3]: 142 nM
- apparent Kd [4]: 176 nM

Sequence: GGCUCCGCUCGAGGAUAUAGCUGCAUGUAGUGUCCUGAGGCACAUGAGGAUCACCCAUGUGUAGGCUAGAAGGCGACGGACGUU
- apparent Kd [3]: 121 nM
- apparent Kd [4]: 249 nM

Sequence: GGGAAGUUAGGAUAUGCUGCUCGUCACUUGCGUGAUGAGUAGCAGAAGGAACAUGAGGAUCACCCAUGUAAAGA
- apparent Kd [3]: 34.3 nM
- apparent Kd [4]: 37.5 nM

Sequence: GGGAAUAAACCCGUCUCCGCCCAACCAGAAGGGCACGAUAAUAUUACAUGAGGAUCACCCAUGUUGCAGGAUAUGGUGGGCCUC
- apparent Kd [1]: 180 nM
- apparent Kd [2]: 76.9 nM

Sequence: GGGACCAACACAGGAUAUGCUAUCCUUUGGGUAGCAGAAGGGUGAAACAUGAGGAUCACCCAUGUGGUUCCAGGGCGUGAGCCC
- apparent Kd [1]: 1580 nM
- apparent Kd [2]: 99.6 nM

Sequence: GGGAUGUCAGGAUAUCCAAAAGUCUGCCAAUACAGCAGACAGGAGAAGGGACAUGAGGAUCACCCAUGUAAAGA
- apparent Kd [3]: 39.5 nM
- apparent Kd [4]: 107 nM

Sequence: GGGCACGGAGGAUAUACAUGAGGAUCACCCAUGUGAUUAGGGCAGUACUUGCCGAUCCGUAGAAGGUUGGCCGA
- apparent Kd [3]: 26.1 nM
- apparent Kd [4]: 26.8 nM

Sequence: GGGCCCGGAGGAUAUACAAUGGGCUCGGGAAACUGGGUCUUACAUGAGGAUCACCCAUGUAGAAGGCCGGGCCC
- apparent Kd [3]: 18.9 nM
- apparent Kd [4]: 23.4 nM

Sequence: GGGCCGGUGGAGAAGGAGCUUACGAAACGUAGGCUAGGAUAUCCACAUGAGGAUCACCCAUGUGGGAAUAUCUGAUUUUCGCAG
- apparent Kd [3]: 4 nM
- apparent Kd [4]: 5.26 nM

Sequence: GGGCCGGUGGAGAAGGAGCUUGCGAAACGCAUGCUAGGAUAUCCACAUGAGGAUCACCCAUGUGGGAAUAUCUGAUUUUCGCAG
- apparent Kd [3]: 4.36 nM
- apparent Kd [4]: 4.84 nM

Sequence: GGGCUCGGAGGAUAUACAUGAGGAUCACCCAUGUAUCUGGGUCUUAUUGGGCUCGGGUGUAGAAGGCUGGGUCU
- apparent Kd [3]: 13.9 nM
- apparent Kd [4]: 15.5 nM

Sequence: GGGUACAGUGAGAAGGUCUGCGGAUUCCUUAACAUGAGGAUCACCCAUGUAGAAGGAUAUCACAGGUAAAGGUCGUCUAACGAU
- apparent Kd [3]: 5.49 nM
- apparent Kd [4]: 6.82 nM

Sequence: GGGUACAUCGGAGGAUAUCAUGUAAAUACAUGAGGAUCACCCAUGUCGAUGCAGACAUCGGAGAUUGAGAAGGCCGAUGUACCG
- apparent Kd [1]: 974 nM
- apparent Kd [2]: 78.4 nM

Sequence: GGGUACAUCGGAGGAUAUCAUGUAAAUACAUGAGGAUCACCCAUGUCGAUGGAGACAUCCGAGAUUGAGAAGGCCGAUGUACCG
- apparent Kd [1]: 29.3 nM
- apparent Kd [2]: 13.3 nM

Sequence: GGGUACAUCGGAGGAUAUCAUGUAAAUACAUGAGGAUCACCCAUGUCGAUGGAGACAUCGGAGAAUGAGAAGGCCGAUGUACCG
- apparent Kd [1]: 17.6 nM
- apparent Kd [2]: 5.34 nM

Sequence: GGGUACAUCGGAGGAUAUCAUGUAAAUACAUGAGGAUCACCCAUGUCGAUGGAGACAUCGGAGAUUGAGAAGGCCGAUGUAACG
- apparent Kd [1]: 183 nM
- apparent Kd [2]: 9.47 nM

Sequence: GGGUACAUCGGAGGAUAUCAUGUAAAUACAUGAGGAUCACCCAUGUCGAUGGAGACAUCGGAGAUUGAGAAGGCCGAUGUAUCG
- apparent Kd [1]: 157 nM
- apparent Kd [2]: 9.09 nM

Sequence: GGGUACAUCGGAGGAUAUCAUGUAAAUACAUGAGGAUCACCCAUGUCGAUGGAGACAUCGGAGAUUGAGAAGGCCGAUGUGCCG
- apparent Kd [1]: 145 nM
- apparent Kd [2]: 9.5 nM

Sequence: GGGUACAUCGGAGGAUAUCAUGUAAAUACAUGAGGAUCACCCAUGUCGAUGGAGACAUCGGAGUUUGAGAAGGCCGAUGUACCG
- apparent Kd [1]: 150 nM
- apparent Kd [2]: 6.58 nM

Sequence: GGGUACAUCGGAGGAUAUCAUGUAAAUACAUGAGGAUCACCCAUGUCGAUUGAGACAUCGGAGAUUGAGAAGGCCGAUGUACCG
- apparent Kd [1]: 74.5 nM
- apparent Kd [2]: 534 nM
